Reference: article PMC4071626 (MedChemComm, 2013)

Tests used:
Δ49N CHKA2 = Δ49N CHKA2 (Homo sapiens, UniProt P35790); assay: Lineweaver-Burk reaction kinetics against Δ49N CHKA2; format: biochemical; conditions: 0.1, 1 or 10 μM inhibitor; choline or ATP varied, the other kept at KM
Summary of the method: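 Δ49N CHKA2 reaction kinetics run without inhibitor or with test compound at 0.1, 1 or 10 μM. Choline varied with ATP fixed at KM, or ATP varied with choline fixed at KM; double-reciprocal (Lineweaver–Burk) plots used to assign inhibition type versus each substrate.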

[1] = system: CHK reaction in HCT-116 cells; assay: Inhibition of [3H]PCho formation from [3H]Cho in whole HCT-116 cells; format: cell-based, human; conditions: HCT-116 cells incubated with [3H]Cho
Summary of the method: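 HCT-116 cells incubated with [3H]Cho plus test compound over a range of concentrations; [3H]PCho formed from [3H]Cho measured to follow dose-dependent change in cellular choline phosphorylation.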

Sequence of Δ49N CHKA2 (P35790 50-457 limits assumed, stated change not applied): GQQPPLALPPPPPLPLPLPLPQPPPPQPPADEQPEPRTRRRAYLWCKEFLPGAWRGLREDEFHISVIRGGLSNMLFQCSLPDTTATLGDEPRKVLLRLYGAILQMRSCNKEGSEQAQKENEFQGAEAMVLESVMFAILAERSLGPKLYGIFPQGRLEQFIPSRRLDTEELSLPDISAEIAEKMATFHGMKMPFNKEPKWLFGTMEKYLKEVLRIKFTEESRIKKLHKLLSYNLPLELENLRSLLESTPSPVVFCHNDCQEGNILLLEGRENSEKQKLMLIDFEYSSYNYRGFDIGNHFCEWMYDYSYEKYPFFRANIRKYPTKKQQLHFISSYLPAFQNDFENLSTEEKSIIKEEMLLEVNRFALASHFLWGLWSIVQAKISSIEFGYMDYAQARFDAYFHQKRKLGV

SMILES	Type of inhibition (Lineweaver-Burk plots) (Δ49N CHKA2)	Concentration above which [3H]PCho formation is inhibited >75% [1]
CN(C)c1cc[n+](CCCCCCCCCCCC[n+]2ccc(N(C)C)cc2)cc1.[Br-].[Br-] [Compound 8]	competitive with choline, but not with ATP	above 6.5 ± 4 μM
CN(C)c1cc[n+](CCCCCCCCCCCCn2cnc3c(N)ncnc32)cc1.[Br-] [Compound 12]	mixed type of inhibition	–
CN(C)c1cc[n+](CCCCCCCCCCCCCC[n+]2ccc(N(C)C)cc2)cc1.[Br-].[Br-] [Compound 13]	–	> 2.4 ± 1 µM
